Results as given in ChEMBL document CHEMBL1141365, “A novel series of highly selective inhibitors of MMP-3” (Bioorg Med Chem Lett, 2007).
Converted amounts (≈) assume the structure as drawn.

Assays:
Stromelysin-1 = Stromelysin-1 (Homo sapiens, UniProt P08254); assay: Inhibition of MMP3
Method in brief: (§1)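 Catalytic-domain enzyme; 1 µM stock activated with APMA (1 mM, 1 h at 37 °C for MMP-2; 2 mM, 3 h at 37 °C for MMP-3), then diluted to 10 nM in Tris–HCl buffer. Assay used 0.1 nM enzyme and 5 µM fluorogenic substrate Mca-Arg-Pro-Lys-Tyr-Ala-Nva-Trp-Met-Lys(Dnp)-NH2. Inhibitor (≤1% DMSO) preincubated with enzyme 15 min at 37 °C. After substrate, 1 h at 37 °C; fluorescence read at ex 328/em 393 nm. IC50 taken from concentration–response curves as the geometric mean of ≥3 experiments.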

[1] = target: 72 kDa type IV collagenase (Homo sapiens, UniProt P08253); assay: Inhibition of MMP2; method in brief: as §1
[2] = Selectivity for MMP3 over MMP2
Collagenase 3 = Collagenase 3 (Homo sapiens, UniProt P45452); assay: Inhibition of MMP13
[3] = target: Matrix metalloproteinase-14 (Homo sapiens, UniProt P50281); assay: Inhibition of MMP14
[4] = target: Matrix metalloproteinase-9 (Homo sapiens, UniProt P14780); assay: Inhibition of MMP9
Interstitial collagenase = target: T1, Interstitial collagenase (Homo sapiens, UniProt P03956); assay: Inhibition of MMP1
T1 sequence (P03956 whole entry): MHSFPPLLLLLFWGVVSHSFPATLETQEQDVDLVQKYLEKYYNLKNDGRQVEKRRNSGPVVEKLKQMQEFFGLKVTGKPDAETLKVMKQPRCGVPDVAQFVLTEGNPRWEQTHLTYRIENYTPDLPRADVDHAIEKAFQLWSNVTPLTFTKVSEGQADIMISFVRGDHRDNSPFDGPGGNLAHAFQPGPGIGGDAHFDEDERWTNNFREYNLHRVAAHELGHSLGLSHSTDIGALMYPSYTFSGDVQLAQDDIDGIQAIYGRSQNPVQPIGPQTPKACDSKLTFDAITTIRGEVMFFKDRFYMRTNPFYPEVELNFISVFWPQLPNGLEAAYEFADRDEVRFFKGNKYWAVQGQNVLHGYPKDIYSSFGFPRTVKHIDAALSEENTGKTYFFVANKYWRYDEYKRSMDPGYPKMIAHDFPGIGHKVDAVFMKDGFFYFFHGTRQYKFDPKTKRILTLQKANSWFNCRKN

[5] = Aqueous solubility of the compound; assay type: physicochemical
Method in brief: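 Solubility in aqueous media determined across pH 1, 5, 7, 9 and 11.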

Sequence of Matrix metalloproteinase-9 (P14780 whole entry): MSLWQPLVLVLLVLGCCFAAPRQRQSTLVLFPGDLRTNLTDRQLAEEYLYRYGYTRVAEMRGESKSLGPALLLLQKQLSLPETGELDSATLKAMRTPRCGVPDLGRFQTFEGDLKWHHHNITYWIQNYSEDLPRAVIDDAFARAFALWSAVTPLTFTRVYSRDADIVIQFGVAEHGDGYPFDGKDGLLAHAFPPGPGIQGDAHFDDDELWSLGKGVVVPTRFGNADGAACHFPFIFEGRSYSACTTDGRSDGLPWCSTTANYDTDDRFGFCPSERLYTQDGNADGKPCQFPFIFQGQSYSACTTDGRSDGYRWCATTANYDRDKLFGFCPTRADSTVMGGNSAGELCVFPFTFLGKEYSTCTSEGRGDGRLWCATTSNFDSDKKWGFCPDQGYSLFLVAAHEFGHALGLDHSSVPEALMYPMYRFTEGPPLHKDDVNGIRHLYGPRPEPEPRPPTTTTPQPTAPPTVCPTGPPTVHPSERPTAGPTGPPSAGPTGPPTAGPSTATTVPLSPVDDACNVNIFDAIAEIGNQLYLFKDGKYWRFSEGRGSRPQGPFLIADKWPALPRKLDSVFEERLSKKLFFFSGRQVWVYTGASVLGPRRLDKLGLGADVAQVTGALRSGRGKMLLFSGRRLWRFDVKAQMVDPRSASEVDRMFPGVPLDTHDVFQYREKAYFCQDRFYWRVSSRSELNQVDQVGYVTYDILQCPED
Sequence of Stromelysin-1 (P08254 whole entry): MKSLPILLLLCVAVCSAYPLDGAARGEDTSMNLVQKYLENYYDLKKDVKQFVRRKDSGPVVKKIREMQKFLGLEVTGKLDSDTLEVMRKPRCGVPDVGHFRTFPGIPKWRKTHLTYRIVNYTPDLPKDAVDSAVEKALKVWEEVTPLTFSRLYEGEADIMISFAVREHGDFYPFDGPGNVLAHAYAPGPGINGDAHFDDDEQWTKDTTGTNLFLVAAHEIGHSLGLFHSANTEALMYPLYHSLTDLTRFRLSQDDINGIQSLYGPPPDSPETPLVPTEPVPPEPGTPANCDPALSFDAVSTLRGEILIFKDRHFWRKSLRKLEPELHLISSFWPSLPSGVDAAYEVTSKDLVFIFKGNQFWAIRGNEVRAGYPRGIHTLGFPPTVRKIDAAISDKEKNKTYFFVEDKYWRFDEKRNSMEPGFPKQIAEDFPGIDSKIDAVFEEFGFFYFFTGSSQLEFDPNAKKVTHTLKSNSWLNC
Sequence of 72 kDa type IV collagenase (P08253 whole entry): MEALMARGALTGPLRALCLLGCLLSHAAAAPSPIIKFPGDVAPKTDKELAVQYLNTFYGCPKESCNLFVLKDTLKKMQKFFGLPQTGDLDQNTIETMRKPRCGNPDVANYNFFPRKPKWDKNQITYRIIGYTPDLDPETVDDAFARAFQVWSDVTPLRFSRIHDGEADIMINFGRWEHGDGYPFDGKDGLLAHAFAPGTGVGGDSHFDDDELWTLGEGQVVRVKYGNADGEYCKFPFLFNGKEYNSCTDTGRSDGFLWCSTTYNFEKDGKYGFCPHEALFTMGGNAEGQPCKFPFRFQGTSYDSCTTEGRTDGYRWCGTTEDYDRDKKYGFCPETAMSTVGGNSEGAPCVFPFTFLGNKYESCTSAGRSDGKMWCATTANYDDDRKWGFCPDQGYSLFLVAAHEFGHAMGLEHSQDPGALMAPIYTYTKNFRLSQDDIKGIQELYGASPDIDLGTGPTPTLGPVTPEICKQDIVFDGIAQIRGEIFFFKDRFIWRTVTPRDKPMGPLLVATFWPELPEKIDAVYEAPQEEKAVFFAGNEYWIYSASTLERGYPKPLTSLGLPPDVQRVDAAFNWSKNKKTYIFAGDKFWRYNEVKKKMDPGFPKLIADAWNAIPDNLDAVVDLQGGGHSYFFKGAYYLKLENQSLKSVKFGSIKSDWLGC

SMILES | IC50 (Stromelysin-1) [nM] | IC50 [1] [nM] | other results
CCOc1cccc(-c2ccc(C3CCN(S(=O)(=O)C(C)(C)C(=O)NO)CC3)cc2C)c1 | 2 | 457 | –
CN(Cc1ccc(-c2ccccc2)cc1)S(=O)(=O)CC(=O)NO | 378 | – | Selectivity ratio [2]: < 2
CCc1cc(C2=CCN(S(=O)(=O)CC(=O)NO)CC2)ccc1-c1ccccc1 | 420 | 4380 | –
CN(CCCc1ccc(-c2ccccc2)cc1)S(=O)(=O)CC(=O)NO | 174 | – | Selectivity ratio [2]: < 2
COC[C@@H](NC(=O)[C@@H](NC(=O)[C@H](CCCc1ccc(-c2ccccc2)c(C)c1)CC(=O)O)C(C)(C)C)c1ccccc1 | 23 | – | IC50 (Collagenase 3): 2300 nM; IC50 [3]: 66900 nM; IC50 [4]: 30400 nM; IC50 (Interstitial collagenase): > 100000 nM
O=C(CS(=O)(=O)N1CCC(c2ccc(-c3ccccc3)cc2)CC1)NO | – | – | Selectivity ratio [2]: < 2
O=C(CS(=O)(=O)N1CC=C(c2ccc(-c3ccccc3)c(C(F)(F)F)c2)CC1)NO | 960 | 3080 | –
Cc1cc(C2=CCN(S(=O)(=O)CC(=O)NO)CC2)ccc1-c1cccc(OC(F)(F)F)c1 | 51 | 173 | –
COCCOc1cccc(-c2ccc(C3CCN(S(=O)(=O)C(C)(C)C(=O)NO)CC3)cc2C)c1 | 3 | 853 | –
Cc1cc(C2=CCN(S(=O)(=O)CC(=O)NO)CC2)ccc1-c1ccccc1 | – | 320 | –
CN(CCc1ccc(-c2ccccc2)cc1)S(=O)(=O)CC(=O)NO | 164 | – | Selectivity ratio [2]: < 2
CNCCOc1cccc(-c2ccc(C3CCN(S(=O)(=O)C(C)(C)C(=O)NO)CC3)cc2C)c1 | 0.3 | 196 | –
Cc1cccc(-c2ccc(C3=CCN(S(=O)(=O)CC(=O)NO)CC3)cc2C)c1 | 4 | 776 | –
O=C(CS(=O)(=O)N1CC=C(c2ccc(-c3ccccc3)cc2)CC1)NO | 6 | 9 | Selectivity ratio [2]: < 2
Cc1cc(C2CCN(S(=O)(=O)C(C)(C)C(=O)NO)CC2)ccc1-c1cccc(OCCO)c1 | 1 | 262 | IC50 [3]: 1710 nM; solubility [5]: 1 µg/mL (≈ 2.1 µM); IC50 [4]: 406 nM; IC50 (Interstitial collagenase): 3230 nM
COCc1cccc(-c2ccc(C3=CCN(S(=O)(=O)CC(=O)NO)CC3)cc2C)c1 | 3 | 196 | –
Cc1cc(C2CCN(S(=O)(=O)C(C)(C)C(=O)NO)CC2)ccc1-c1cccc(OCCN)c1 | 0.4 | 188 | –
O=C(CS(=O)(=O)N1CC=C(c2ccc(-c3ccccc3)c(Cl)c2)CC1)NO | 55 | 620 | –
CCc1cccc(-c2ccc(C3=CCN(S(=O)(=O)CC(=O)NO)CC3)cc2C)c1 | 31 | 1210 | –
O=C(CS(=O)(=O)N1CCC(c2ccc(Oc3ccccc3)cc2)CC1)NO | 205 | – | Selectivity ratio [2]: < 2
Cc1cc(C2CCN(S(=O)(=O)C(C)(C)C(=O)NO)CC2)ccc1-c1cccc(OCCO)n1 | 1 | 529 | IC50 [3]: 20100 nM; solubility [5]: 1 µg/mL (≈ 2.09 µM); IC50 [4]: 2420 nM; IC50 (Interstitial collagenase): 14000 nM
Cc1cc(C2CCN(S(=O)(=O)C(C)(C)C(=O)NO)CC2)ccc1-c1cccc(OCCN(C)C)c1 | 1 | 534 | –
O=C(CS(=O)(=O)N1CC=C(c2ccc(-c3ccccc3)c(F)c2)CC1)NO | 3 | 17 | –
COc1cccc(-c2ccc(C3=CCN(S(=O)(=O)CC(=O)NO)CC3)cc2C)c1 | 5 | 222 | –
O=C(CS(=O)(=O)N1CC(c2ccc(-c3ccccc3)cc2)C1)NO | 161 | – | Selectivity ratio [2]: < 2
CCOc1cccc(-c2ccc(C3=CCN(S(=O)(=O)CC(=O)NO)CC3)cc2C)c1 | 4 | 998 | solubility [5]: < 1 µg/mL
O=C(CS(=O)(=O)N1CC(Oc2ccc(-c3ccccc3)cc2)C1)NO | 84 | – | Selectivity ratio [2]: < 2
